Assay outcomes: PubChem, The Scripps Research Institute Molecular Screening Center
TAAR1 ag: human TAAR1 agonism | Q96RJ0 | CHO RD-HGA16 TAAR1, Fluo-8 calcium fluorescence; vehicle wells 0%, saturating PEA agonist 100% | activation, % at 3 µM | 360,000 tested, 0.99% active;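 active = activation above the mean activation of all test compounds in the run plus 3 SD, cut at about 38% in these data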
Target sequence (Q96RJ0 whole entry, looked up): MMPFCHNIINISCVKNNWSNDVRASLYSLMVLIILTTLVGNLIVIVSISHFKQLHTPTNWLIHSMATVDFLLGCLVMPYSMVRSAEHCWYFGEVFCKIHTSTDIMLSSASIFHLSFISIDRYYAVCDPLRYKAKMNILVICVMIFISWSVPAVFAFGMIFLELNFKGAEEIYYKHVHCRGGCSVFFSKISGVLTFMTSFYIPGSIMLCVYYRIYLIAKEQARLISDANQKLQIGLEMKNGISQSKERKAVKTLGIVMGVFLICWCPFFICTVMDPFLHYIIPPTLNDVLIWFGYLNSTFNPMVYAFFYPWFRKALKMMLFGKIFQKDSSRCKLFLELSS
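Benchmarks: low control DMSO, high control PEA (EC100); System: CHO RD-HGA16 cells carrying human TAAR1 plus Gα16; Detection: Fluo-8 fluorescence, 5 s baseline then 140 s kinetic read; Schedule: 17-24 h plating, Fluo-8 75 min 37 °C, 30 min RT; Read-out basis: % activation from peak over basal fluorescence ratio, DMSO-to-PEA scaled.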
rCAG binder: molecules binding r(CAG) RNA repeats. r(CAG) RNA repeat, TO-PRO-1 dye displacement fluorescence. inhibition, % at 3 µM. 370,000 tested, 1.3% active. AID 651821;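 active = inhibition above the plate cutoff, the mean of all test compounds on that plate plus 3 SD, cut at about 35% in these data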;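 note: higher means more dye released from RNA so lower well fluorescence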
core dimer inh: HCV core protein dimerization inhibition | TR-FRET GST/Flag-core106 dimerization, 1536-well | inhibition, % at 5 µM | 300,000 tested, 0.33% active;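 active = inhibition above the mean of all tested compounds plus 3 SD, set per screening campaign, cut at about 45% in these data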
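Material: GST/Flag-tagged HCV core106 proteins. Incubation: 4 h, 22.5 °C incubation. Read-out basis: inhibition (%) from 671 over 617 nm ratio. Measured by: TR-FRET, excitation 340 nm, emission 617 and 671 nm.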
TAAR1 antag: human TAAR1 antagonism; Q96RJ0; CHO RD-HGA16 TAAR1, Fluo-8 calcium fluorescence, antagonist; inhibition, % at 3 µM; 360,000 tested, 1.5% active;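 active = inhibition above a per-plate cutoff, the mean inhibition of test compounds on that plate plus 3 SD, cut at about 49% in these data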
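Test system: CHO RD-HGA16 cells bearing hTAAR1 | Reagent: β-PEA, EC80 | Compound dosing: 3 µM, single point | Schedule: Dye loading 75 min at 37 °C, then 30 min room temperature | Signal: Calcium fluorescence with Fluo-8 | Evaluation: Percent inhibition of PEA-evoked calcium signal, max/basal emission ratio | Control set: DMSO-only wells and EC80 β-PEA-stimulated wells | Repeats: Singlicate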
HCV NS3 hel inh: HCV NS3 helicase inhibition. AID 1800. inhibition, % at 10.9 µM. 290,000 tested, 0.56% active. NS3 helicase DNA unwinding, Cy5 molecular beacon fluorescence;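 active = inhibition above the mean of all tested compounds plus 3 SD, set per campaign, cut at about 35% in these data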
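Material: hepatitis C virus NS3 helicase domain fragment enzyme; measured by: Cy5 fluorescence, 0 and 60 min reads; control set: DMSO and thioflavine S; incubation: 60 min unwinding reaction at 25 °C after ATP addition; read-out basis: % inhibition from 60/0 min fluorescence ratio, DMSO 0%, thioflavine S 100%; repeats: singlicate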
TAAR1 ag confirm: confirmation of human TAAR1 agonists | activation, % at 3 µM | 2,400 tested, 82% active | AID 651783 | shares compounds with TAAR1 ag | CHO RD-HGA16 TAAR1, Fluo-8 calcium fluorescence; scaled: DMSO 0%, maximal phenethylamine 100%;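 active = activation above a cutoff set at the run's mean compound activation plus 3 SD, cut at about 39% in these data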
Ga16 nonsel ag: counter-screen for TAAR1 agonists: nonselective agonists in parental cells; shares compounds with TAAR1 ag; CHO-Ga16 parental, Fluo-8 calcium fluorescence; normalized to maximal ATP response, DMSO zero; activation, % at 3 µM; 2,400 tested, 50% active; AID 651787;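 active = activation above the run cutoff, the mean activation over all tested wells plus 3 SD, cut at about 12% in these data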
TAAR1 desens: counter-screen for human TAAR1 agonists: agonists that desensitize TAAR1; shares compounds with TAAR1 ag; CHO RD-HGA16 hTAAR1, Fluo-8 calcium, beta-PEA response inhibition; inhibition, % at 3 µM; 2,400 tested, 46% active;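 active = inhibition above the run cutoff, the mean inhibition of all test compounds plus 3 SD, cut at about 49% in these data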;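 note: beta-PEA stimulus applied at its EC80; loss of beta-PEA calcium signal after compound pretreatment read as receptor desensitization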
Ga16 antag count: nonselective Ga16 antagonism, counter-screen | 2,400 tested, 39% active | CHO-Ga16 ATP-induced calcium, Fluo-8 fluorescence | inhibition, % at 3 µM | shares compounds with TAAR1 ag;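 active = inhibition above the plate's mean compound inhibition plus 3 SD, computed per plate, cut at about 22% in these data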
A number is an active result; - = inactive; . = not tested or not shown. Rows were chosen to be rich in hits. Some 3.7% of all compounds tested hit in one or more screens of this group.

SMILES | TAAR1 ag | rCAG binder | core dimer inh | TAAR1 antag | HCV NS3 hel inh | TAAR1 ag confirm | Ga16 nonsel ag | TAAR1 desens | Ga16 antag count
COc1ccc(Cl)c(-c2cc(C(=O)NCc3ccco3)[nH]n2)c1 | - | - | . | - | . | . | . | . | .
COc1cc(OC)c(-n2cc(-c3ccc(OC)c(OC)c3)[nH]c2=S)cc1Cl | 96 | - | . | - | - | - | - | - | -
COc1ccc(C(=O)NC(=S)NNC(=O)c2c(-c3ccccc3)noc2C)cc1OC | 68 | - | - | - | - | 70 | 47 | - | -
CCN1CCCCC(NC(=O)c2ccc(F)c(F)c2)C1=O (configuration not stated) | . | - | . | . | . | . | . | . | .
Nc1nc(N)c2cc(CNc3ccc(Cl)c(Cl)c3)ccc2n1 | 64.0 | - | . | 53.4 | . | 79.8 | 42.4 | 74.0 | 65.7
Cc1ccc(SC/C(O)=C(\C#N)c2nc3ccccc3n2C)cc1 | 52 | - | - | 56 | - | - | 51 | - | 53
C#CCNC(=O)C[C@H]1C[C@@]2(C(=O)OC)C(=C[C@H](C3CCCC3)O[C@@H]2C)N(CCCCCCCC)C1=O | - | - | . | - | . | . | . | . | .
CCOC(=O)C1CCCN(C(=S)Nc2ccc(C)cc2C)C1 (configuration not stated) | 69 | - | - | 60 | - | - | - | - | -
CC(=O)c1cccc(NC(=S)NC(=O)Cc2ccc(Cl)cc2)c1 | 94.3 | - | - | 57.0 | - | 105.6 | 59.0 | 84.5 | 47.5
Cc1cccc(NC(=O)Nc2ccncc2)c1 | 53 | - | - | - | - | 77 | - | - | -
CCN(CCn1cccn1)C(=O)CC1C(=O)NCCN1CCc1ccccc1 (configuration not stated) | 77.7 | - | - | - | - | 93.4 | - | 82.1 | -
NCCc1nc(-c2ccccc2)cs1 | 56.2 | - | - | - | - | 73.4 | - | 61.1 | -
COC(=O)c1c(NC(=O)CCC(=O)O)sc(Cc2ccccc2)c1C | - | - | - | - | - | . | . | . | .
Cc1onc(-c2ccccc2)c1C(=O)NNC(=S)NC(=O)c1ccc2c(c1)OCO2 | 89 | - | - | - | - | 95 | 81 | 52 | 38
Cc1ccc(S(=O)(=O)n2nc(OC(=O)c3cccc(F)c3)cc2N)cc1 | 103 | - | - | - | - | 56 | 38 | - | -
CC(C)C[C@H]1CN=C(Nc2ccccc2)N1CCCC1CCCC1 | 57.2 | - | - | - | - | 73.9 | 35.8 | - | 24.2
CC(=C/c1ccccc1)/C=N/n1cnnc1 | 96 | - | - | - | - | - | 59 | - | -
COc1ccc(/C=C/c2cc[n+](C(=O)Cc3ccccc3)cc2)cc1 | 47 | - | - | - | - | 70 | - | - | -
COc1ccc(S[C@]2(C(=O)N3CCOCC3)CC(=O)N(C(=O)Nc3ccc(C)c(Cl)c3)[C@@H]2c2ccc(OC)cc2)cc1 | . | - | . | . | . | . | . | . | .
C[C@@]12C[C@@H]3C(=O)N(Cc4ccccc4)CC(=O)N3[C@@H]1N(S(=O)(=O)c1ccccc1)c1ccccc12 | . | - | . | . | . | . | . | . | .
CCCCCNc1nc(-c2ccccc2)nc(-n2ccnc2)n1 | - | - | - | - | - | . | . | . | .
CC1(C)C[C@H](O)[C@]2(CO)[C@H](O)C[C@]3(C)C(=CCC4[C@@]5(C)CC[C@H](O)C(C)(C)C5CC[C@]43C)[C@@H]2C1 (some centres not stated) | 51.2 | - | . | - | . | - | - | - | -
NC(=O)C1=CN([C@@H]2O[C@H](COP(=O)(O)OP(=O)(O)OC[C@H]3O[C@@H](n4cnc5c(N)ncnc54)[C@H](O)[C@@H]3O)[C@@H](O)[C@H]2O)C=CC1 | . | - | . | . | . | . | . | . | .
COC(=O)c1ccc(NC(=O)COc2ccc(C3C(C#N)=C(N)Oc4c3ccc3ccccc43)cc2OC)cc1 (configuration not stated) | - | - | - | - | - | . | . | . | .
